# Results reported in ChEMBL document CHEMBL4513216, “Probing the Open Global Health Chemical Diversity Library for Multistage-Active Starting Points for Next-Generation Antimalarials” (ACS Infect Dis, 2020).
# Test: Toxicity liver stage against HepG2, at 10uM
# Format: cell-based
# Parameters: test concentration 10 uM, cell line HepG2-A16-CD81EGFP
# Conditions: human, HepG2-A16-CD81EGFP cells; read-out: INHIBITION
# Outline: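 Uninfected HepG2-A16-CD81EGFP cells, 3 × 10^3 per well, 1536-well, plated on prespotted compound at 10 μM final, parasite-free screening media added to match infected plates; puromycin 10 μM positive, DMSO 0.5% negative; run in parallel with 48 h PbLuc assay at 37 °C, 5% CO2; viability by CellTiter-Glo luminescence, normalized to controls.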
row,SMILES,cytotoxicity at 10 µM [%]
1,CNC(=O)CS(=O)(=O)Cc1cc(Cl)c2c(c1)OCCO2,-4.17
2,CS(=O)(=O)Nc1ccn(Cc2ccc(Br)cc2)n1,10.9
3,CCS(=O)(=O)N1Cc2ncn(CC3CC3)c2C(COC)C1 (stereo not given),8.83
4,Cc1cc(N2CCCC(c3[nH]ncc3Cc3ccccc3)C2)nc(N)n1 (stereo not given),57.1
5,O=C(CCCc1ccccn1)NCC(O)c1ccccc1Cl (stereo not given),-9.08
6,O=C(NCCc1ccncc1)c1cccc(S(=O)(=O)NC2CC2)c1,-151
7,O=C(CCc1cccs1)N1CCc2[nH]nc(COc3ccccc3)c2C1,0.621
8,CCn1cnnc1CN(C)Cc1c[nH]nc1-c1ccc(F)cc1,-2.59
9,c1ccc(-c2nnc(CNCCn3cccn3)o2)cc1,-10.7
10,O=C1CC(c2ccc3ccccc3n2)c2c(n[nH]c2C2CCC2)N1 (stereo not given),-6.43
11,COC(=O)c1ccc(Cn2cccc(C(F)(F)F)c2=O)s1,-8.03
12,Cc1cccc(N(CCC(N)=O)CC(=O)NC2CCCC2)c1,-20
13,COc1c(C)cnc(CN2CCC(N(C)C(=O)C(C)OC)CC2)c1C (stereo not given),-11.3
14,Fc1cccc(NCc2ncc[nH]2)c1,-9.16
15,CN(C)C(=O)C1CCc2nnc(CNC(=O)c3ccc(Cl)cc3Cl)n21 (stereo not given),7.61
16,O=C(N1CCOCC1)[C@@]12CCO[C@@H]1CCN(C1CCCCC1)C2,2.14
17,CCSc1ccc(C(=O)N2CC[C@](C)(O)[C@H](C)C2)s1,-12.2
18,CC(C)NC(=O)C(C)NC(=O)N1CCN(c2ccc(Cl)cc2)CC1 (stereo not given),-3.6
19,CN1CCO[C@@H]2CN(S(=O)(=O)c3ccc(F)cc3)CC[C@@H]2C1,2.56
20,CN(Cc1cccnc1)CC1CN(C(=O)C2CC2)Cc2nccn2C1 (stereo not given),-79.8
21,CCn1c(N)nc2cc(C(=O)N3CCN(CC(F)(F)F)CC3)cnc21,-2.03
22,NC(=O)CSc1ccccc1NC(=O)CC1C=CCC1 (stereo not given),-131
23,CN(C)C(=O)CCC1CCCN(Cc2ccc(-c3cccnc3)cc2)C1 (stereo not given),4.96

row,SMILES,cytotoxicity at 10 µM [%]
1,Cc1noc(C)c1CN1CCCC2(C1)CN(c1nccs1)CCO2 (stereo not given),8.47
2,CN1Cc2c(C(=O)NC3CCCCC3)ncn2-c2ccccc2S1(=O)=O,-153
3,CCOCCn1c(=O)[nH]c2cc(C(=O)N(C)CCc3cn[nH]c3)ccc21,-21.7
4,Cc1csc(CNC(=O)NCc2ccc3c(c2)OCCO3)n1,-5.52
5,COc1cc(C(=O)NS(=O)(=O)c2cccc(C#N)c2)ccc1C,-9.29
6,Cc1nn(C)c(C)c1CN(C(=O)c1cc(Cl)c[nH]c1=O)C(C)C,-3.25
7,O=C(C1CNCCO1)N1CCCC(c2ccccc2)(c2ccccc2)C1 (stereo not given),12.2
8,CN1CCCC2(CCN(c3cccc(C(F)(F)F)n3)C2)C1=O (stereo not given),7.87
9,Cc1ccc(C(=O)N2CCCS2(=O)=O)cc1Cl,2.29
10,CC(=O)N1CCc2nc(N(C)C)nc(NCCc3ccccc3)c2CC1,-2.38
11,CCC(C)(NCC(=O)OC)c1nc(C)cs1 (stereo not given),-3.94
12,NS(=O)(=O)c1cnc(NCC2(c3ccccc3)CCC2)s1,-4.88
13,NC(=O)CN1CCC(c2csc(Nc3cnccn3)n2)CC1,-2.19
14,CN(Cc1noc(C(C)(C)C)n1)C1CCCN(c2cccnn2)C1 (stereo not given),-7.96
15,CC(=O)c1cc2ncc(C(=O)NC3CCCC3)cc2[nH]1,-1.98
16,CC(C)CCN1CN=C(NS(=O)(=O)c2ccc(F)cc2)NC1,-3.03
17,CCNc1nnc(SC(C(=O)NCc2cccnc2)C(C)C)s1 (stereo not given),-13.3
18,CCn1ccnc1CN1CCCC(N(C)CCc2ccccc2)C1 (stereo not given),2.88
19,Cc1cc(NCc2cccc(C#N)c2)ccc1C(=O)N(C)C,7.06
20,COCC(=O)N1CC[C@H]2N(C)CC[C@@]2(C(=O)Nc2ccccc2)CC1,3.48
21,CCOc1ccnc(N2CCCN(c3nc(C4CC4)ns3)CC2)n1,6.97
22,CCN(CC(C)C#N)C(=O)CNc1ccc(F)c(C)c1 (stereo not given),17.5
